# Legend:
# [1] = molecular target: T1, Amine oxidase [flavin-containing] B (Homo sapiens, UniProt P27338); assay: Binding affinity to MAO-B in human brain white matter at 4 MBq after 90 mins by autoradiography; format: tissue-based; details: 1.5 h
# T1 sequence (P27338 whole entry): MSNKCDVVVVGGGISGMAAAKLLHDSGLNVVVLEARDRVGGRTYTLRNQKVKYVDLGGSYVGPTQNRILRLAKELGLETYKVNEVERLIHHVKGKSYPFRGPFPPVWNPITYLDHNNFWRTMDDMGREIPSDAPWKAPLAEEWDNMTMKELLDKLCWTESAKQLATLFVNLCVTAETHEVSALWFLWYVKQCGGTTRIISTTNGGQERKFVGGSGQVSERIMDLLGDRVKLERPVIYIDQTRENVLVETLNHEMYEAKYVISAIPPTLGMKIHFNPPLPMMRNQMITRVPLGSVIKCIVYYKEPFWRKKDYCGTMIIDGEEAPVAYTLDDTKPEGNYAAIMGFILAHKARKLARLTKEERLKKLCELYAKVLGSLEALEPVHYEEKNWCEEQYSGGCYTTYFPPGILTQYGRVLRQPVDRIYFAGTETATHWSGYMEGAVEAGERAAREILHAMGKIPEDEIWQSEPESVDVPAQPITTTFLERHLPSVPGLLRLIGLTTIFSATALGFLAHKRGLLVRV
# Summary of the method: (§1)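 100 μm whole-hemisphere post-mortem brain sections (control subject, 11 h post-mortem, stored at −25 °C) incubated 90 min at room temperature with 4 MBq/200 mL radiotracer in 50 mM TRIS pH 7.4 (NaCl 120 mM, KCl 5 mM, CaCl2 2 mM, 0.1% albumin); washed 3 × 5 min in buffer, dipped in ice-cold water, dried, phosphorimaged.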
# [2] = molecular target: T1, Amine oxidase [flavin-containing] B; assay: Binding affinity to MAO-B in human brain cortical gray matter at 4 MBq after 90 mins by autoradiography; format: tissue-based; details: 1.5 h; summary of the method: as §1
# [3] = molecular target: T1, Amine oxidase [flavin-containing] B; assay: Binding affinity to MAO-B in human brain white matter at 4 MBq after 90 mins by autoradiography in presence of 10 uM MAO-B inhibitor L-deprenyl; format: tissue-based; details: 1.5 h; summary of the method: as §1
# [4] = molecular target: T1, Amine oxidase [flavin-containing] B; assay: Binding affinity to MAO-B in human brain white matter at 4 MBq after 90 mins by autoradiography in presence of 10 uM MAO-A inhibitor pirlindole; format: tissue-based; details: 1.5 h; summary of the method: as §1
# [5] = molecular target: T1, Amine oxidase [flavin-containing] B; assay: Binding affinity to MAO-B in human brain white matter at 4 MBq after 90 mins by autoradiography in presence of 10 uM MAO-B inhibitor rasagiline; format: tissue-based; details: 1.5 h; summary of the method: as §1
# [6] = Stability of the compound in PBS buffer assessed as half life at pH 7.4; format: physicochemical
# [7] = molecular target: T2, Amine oxidase [flavin-containing] A (Homo sapiens, UniProt P21397); assay: Inhibition of human recombinant MAO-A expressed in insect cells assessed as inhibition of kynuramine oxidation after 30 mins by fluorescence assay
# T2 sequence (P21397 whole entry): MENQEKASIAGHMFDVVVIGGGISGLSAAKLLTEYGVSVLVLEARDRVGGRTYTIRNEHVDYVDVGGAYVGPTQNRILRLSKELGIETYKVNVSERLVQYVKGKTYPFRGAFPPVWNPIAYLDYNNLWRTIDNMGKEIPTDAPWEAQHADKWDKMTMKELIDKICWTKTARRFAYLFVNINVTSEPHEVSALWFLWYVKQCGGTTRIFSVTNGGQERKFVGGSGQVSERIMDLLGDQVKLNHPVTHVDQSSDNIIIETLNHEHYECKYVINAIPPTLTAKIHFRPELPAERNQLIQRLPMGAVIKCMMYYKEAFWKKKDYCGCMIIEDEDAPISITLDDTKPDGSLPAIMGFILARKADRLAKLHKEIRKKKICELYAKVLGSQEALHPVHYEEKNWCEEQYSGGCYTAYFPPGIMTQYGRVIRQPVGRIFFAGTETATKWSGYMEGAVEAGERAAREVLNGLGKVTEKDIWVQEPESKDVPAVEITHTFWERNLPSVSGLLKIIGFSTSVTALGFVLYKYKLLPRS
# [8] = molecular target: T1, Amine oxidase [flavin-containing] B; assay: Inhibition of human recombinant MAO-B expressed in insect cells assessed as inhibition of kynuramine oxidation after 30 mins by fluorescence assay; format: cell-based
# [9] = molecular target: T1, Amine oxidase [flavin-containing] B; assay: Binding affinity to MAO-B in human brain hippocampus at 4 MBq after 90 mins by autoradiography; format: tissue-based; details: 1.5 h; summary of the method: as §1
# [10] = molecular target: T1, Amine oxidase [flavin-containing] B; assay: Binding affinity to MAO-B in human brain cortical gray matter at 4 MBq after 90 mins by autoradiography in presence of 10 uM MAO-B inhibitor L-deprenyl; format: tissue-based; details: 1.5 h; summary of the method: as §1
# [11] = molecular target: T1, Amine oxidase [flavin-containing] B; assay: Binding affinity to MAO-B in human brain cortical gray matter at 4 MBq after 90 mins by autoradiography in presence of 10 uM MAO-B inhibitor rasagiline; format: tissue-based; details: 1.5 h; summary of the method: as §1
# [12] = molecular target: T1, Amine oxidase [flavin-containing] B; assay: Binding affinity to MAO-B in human brain cortical gray matter at 4 MBq after 90 mins by autoradiography in presence of 10 uM MAO-A inhibitor pirlindole; format: tissue-based; details: 1.5 h; summary of the method: as §1
# Brain [13] = assay: Drug uptake in NMRI mouse brain at 0.178 MBq, iv after 2 mins post injection by gamma counting; format: ADME, organism-based; details: in vivo
# Summary of the method: (§2)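 NMRI mice (25.0–31.5 g), three per time point, each given 0.178 MBq tracer in 0.9% NaCl; killed by isoflurane overdose at each post-injection time; organs and blood excised and γ-counted; values decay-corrected and expressed as %ID/g.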
# Brain [14] = assay: Drug uptake in NMRI mouse brain at 0.178 MBq, iv after 30 mins post injection by gamma counting; format: ADME, organism-based; details: in vivo, 0.5 h; summary of the method: as §2
# Brain [15] = assay: Drug uptake in NMRI mouse brain at 0.178 MBq, iv after 4 hrs by gamma counting; format: ADME, organism-based; details: in vivo; summary of the method: as §2
# [16] = molecular target: T1, Amine oxidase [flavin-containing] B; assay: Binding affinity to MAO-B in human brain Alzheimer disease slices at 4 MBq after 90 mins by autoradiography; details: 1.5 h
# [17] = molecular target: T1, Amine oxidase [flavin-containing] B; assay: Binding affinity to MAO-B in human brain Alzheimer disease slices at 4 MBq after 90 mins by autoradiography in presence of 10 uM MAO-B inhibitor L-deprenyl; details: 1.5 h
# [18] = molecular target: T1, Amine oxidase [flavin-containing] B; assay: Binding affinity to MAO-B in human brain Alzheimer disease slices at 4 MBq after 90 mins by autoradiography in presence of 10 uM MAO-B inhibitor rasagiline; details: 1.5 h
# [19] = molecular target: T1, Amine oxidase [flavin-containing] B; assay: Binding affinity to MAO-B in human brain Alzheimer disease slices at 4 MBq after 90 mins by autoradiography in presence of 10 uM MAO-A inhibitor pirlindole; details: 1.5 h
# [20] = molecular target: T2, Amine oxidase [flavin-containing] A; assay: Binding affinity to MAO-A in human brain Alzheimer disease slices at 4 MBq after 90 mins by autoradiography; details: 1.5 h
# [21] = Fraction unbound in human plasma at 20 MBq after 10 mins by ultrafiltration; format: ADME, cell-free
# Summary of the method: (§3)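 Duplicate: 500 μL monkey or human plasma, or PBS pH 7.4 as control, mixed with 50 μL tracer formulation (~20 MBq in PBS), 10 min at room temperature; 200 μL ultrafiltered by centrifugation 15 min at 3000 rpm; total and filtrate well-counted; bound fraction corrected for membrane binding using PBS control.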
# [22] = Fraction unbound in monkey plasma at 20 MBq after 10 mins by ultrafiltration; format: ADME, cell-free, Macaca mulatta; details: rhesus monkey; summary of the method: as §3
compound,measurement,setting,value
C#CCN(CC[18F])[C@H](C)Cc1ccccc1,Activity,[1],Active
same,Activity,[2],Not Active
same,Activity,[3],Active
same,Activity,[4],Active
same,Activity,[5],Active
C#CCN(C)[C@H](CF)Cc1ccccc1,half-life,[6],1.83 h
same,IC50,[7],> 2000 nM
same,IC50,[8],170 nM
C#CCN(CCF)[C@H](C)Cc1ccccc1,half-life,[6],1.83 h
same,IC50,[8],> 2000 nM
C#CCN(C)[C@H](C)[C@@H]([18F])c1ccccc1,Activity,[9],Active
same,Activity,[10],Not Active
same,Activity,[11],Not Active
same,Activity,[12],Active
C#CCN(C)[C@H](C)[C@H](F)c1ccccc1,half-life,[6],1.83 h
same,IC50,[8],> 2000 nM
C#CCN(C)[C@H](C[18F])Cc1ccccc1,Drug uptake,Brain [13],5.2 % ID/g
same,Drug uptake,Brain [14],1.9 % ID/g
same,Drug uptake,Brain [15],1.4 % ID/g
same,Activity,[16],Active
same,Activity,[17],Not Active
same,Activity,[18],Not Active
same,Activity,[19],Active
same,Activity,[20],Not Active
same,"fraction unbound at 10 min, 20 MBq",[21],0.168
same,"fraction unbound at 10 min, 20 MBq",[22],0.241

# From ChEMBL document CHEMBL1909627, “Synthesis of three novel fluorine-18 labeled analogues of L-deprenyl for positron emission tomography (PET) studies of monoamine oxidase B (MAO-B)” (J Med Chem, 2011)
